Measured values: ChEMBL document CHEMBL4017520, “Discovery, Structure-Activity Relationship, and Antiparkinsonian Effect of a Potent and Brain-Penetrant Chemical Series of Positive Allosteric Modulators of Metabotropic Glutamate Receptor 4” (J Med Chem, 2017)
The source made the active and inactive calls. The calls are words filed in the database; no cut-off is given here.

What was measured:
[1] = target: Adenosine receptor A2a (Homo sapiens) (UniProt P29274); experiment: Antagonist activity at A2A receptor (unknown origin) at 10 uM
[2] = target: Metabotropic glutamate receptor 3 (Homo sapiens) (UniProt Q14832); experiment: Activity at human mGlu3 receptor expressed in HEK293 cells co-expressing Gi/Gq assessed as effect on intracellular calcium level up to 10 uM after 10 mins by Fluo4-AM dye based fluorescence assay; type: functional, cell-based
Method in brief: (§1)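 HEK-293 cells transiently expressing the human mGluR with a promiscuous or chimeric G protein were serum-starved 3 h and loaded 1.5 h with 1 μM Fluo4-AM. Compound alone was added in assay buffer, and calcium fluorescence (ex 485/em 525) was recorded for 10 min as agonist readout.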

Mus musculus [3] = experiment: Anti-parkinson's activity in ip dosed C57BL/6 mouse assessed as reversal of haloperidol-induced catalepsy after 40 mins; type: functional, organism-based
[4] = target: Metabotropic glutamate receptor 2 (Homo sapiens) (UniProt Q14416); experiment: Activity at human mGlu2 receptor expressed in HEK293 cells co-expressing Gi/Gq assessed as effect on EC20/EC80 glutamate-induced intracellular calcium level up to 10 uM preincubated for 10 mins followed by glutamate addition measured for 3 mins by Fluo4-AM dye based fluorescence assay; type: functional, cell-based
Method in brief: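 HEK-293 cells were electroporated with the human mGluR plus a promiscuous or chimeric G protein and cultured 24 h, then serum-starved 3 h. Cells were loaded 1.5 h with 1 μM Fluo4-AM in HBSS/HEPES buffer with probenecid and 0.1% BSA. Compound was added for 10 min, then glutamate at EC20 (PAM) or EC80 (NAM), and fluorescence (ex 485/em 525) was read for 3 min.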

[5] = target: Adenosine receptor A2a (Homo sapiens) (UniProt P29274); experiment: Positive allosteric modulation of A2A receptor (unknown origin) at 10 uM
[6] = target: Metabotropic glutamate receptor 1 (Homo sapiens) (UniProt Q13255); experiment: Activity at human mGlu1 receptor expressed in HEK293 cells co-expressing Gi/Gq assessed as effect on intracellular calcium level up to 10 uM after 10 mins by Fluo4-AM dye based fluorescence assay; type: functional, cell-based; method in brief: as §1
Rattus norvegicus = organism: Rattus norvegicus; experiment: Activity at NMDA glutamate receptor in rat cerebral cortex at 10 uM
Method in brief: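 Inhibition of orthosteric ligand binding to NMDA, AMPA and kainate receptors on rat cerebral cortex membranes, tested up to 10 μM.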

[7] = Ratio of fraction unbound in Sprague-Dawley rat brain at 30 mg/kg, ip after 120 mins to EC50 for rat mGlu4 receptor expressed in HEK293 cells
[8] = Ratio of drug level in Sprague-Dawley rat brain to plasma at 1 mg/kg, iv after 1 hr post dose administered as single dose by LC-MS/MS analysis; type: ADME, organism-based; conditions: read-out: BPR
Method in brief: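 Single iv dose, 1 mg/kg in rat or 2 mg/kg in mouse; plasma PK parameters derived; brain/plasma ratio taken at 1 h postdose (rat) or 30 min postdose (mouse). Mean of 3 rats; 2 mice for mouse Cmax and brain/plasma.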

[9] = target: Metabotropic glutamate receptor 4 (Rattus norvegicus, UniProt P31423); experiment: Positive allosteric modulation of rat mGlu4 receptor expressed in HEK293 cells co-expressing Gi/Gq assessed as increase in glutamate-induced calcium flux preincubated for 10 mins followed by glutamate addition measured for 3 mins by Fluo4-AM dye based fluorescence assay; type: functional, cell-based
Mus musculus [10] = experiment: Volume of distribution in C57BL/6 mouse at 2 mg/kg, iv administered as single dose by LC-MS/MS analysis; type: ADME, organism-based; conditions: in vivo
Method in brief: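 Single intravenous dose: rats 1 mg/kg, mice 2 mg/kg. Plasma concentration–time data yielded Cmax, t1/2, AUC0−∞, plasma clearance and volume of distribution. Values are mean ±SEM of 3 animals.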

[11] = Drug uptake in Sprague-Dawley rat brain at 10 mg/kg, po after 60 mins post dose administered as single dose by LC-MS/MS analysis; type: ADME, organism-based; conditions: read-out: Drug uptake
Method in brief: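 Rats given a single oral dose of 10 mg/kg. Brain concentrations were measured at 30, 60 and 90 min postdose, and brain AUC0–inf was determined. Values are the mean of three rats. Lower limit of quantification was 1 ng/mL.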

[12] = Ratio of drug level in C57BL/6 mouse brain to plasma at 10 mg/kg, po after 30 mins post dose administered as single dose by LC-MS/MS analysis; type: ADME, organism-based; conditions: read-out: BPR
Method in brief: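 Single dose ip (10 or 30 mg/kg, rat) or oral (10 mg/kg, rat or mouse); plasma Cmax, Tmax, half-life, AUC0−inf derived; brain concentration and brain/plasma ratio at 30 min postdose. Mean of 3 rats or 2 mice.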

[13] = Plasma concentration in Sprague-Dawley rat at 30 mg/kg, ip after 30 mins; type: ADME, organism-based
Method in brief: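 Rats dosed 30 mg/kg ip; plasma sampled over time, brain measured at 30 and 60 min; brain/plasma ratio averaged over 30 and 60 min.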

[14] = Cmax in Sprague-Dawley rat plasma at 10 mg/kg, ip administered as single dose by LC-MS/MS analysis; type: ADME, organism-based; parameters: dose 10 mg/kg, route intraperitoneal
Method in brief: (§2)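 Rats dosed ip at 10 or 30 mg/kg. Plasma Cmax, Tmax, half-life and AUC0–inf were determined. Brain concentration was measured 30 min postdose, and brain/plasma ratio was taken at 30 min. Values are the mean (±SEM) of 3 rats.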

[15] = Tmax in Sprague-Dawley rat plasma at 30 mg/kg, ip administered as single dose by LC-MS/MS analysis; type: ADME, organism-based
Method in brief: (§3)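 Single-dose plasma PK after ip (10 or 30 mg/kg) or oral (10 mg/kg) dosing in rats, and oral 10 mg/kg dosing in mice. […] Values are mean ±SEM of 3 rats or 2 mice.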

[16] = AUC (0 to infinity) in C57BL/6 mouse at 2 mg/kg, iv administered as single dose by LC-MS/MS analysis; type: ADME, organism-based; parameters: dose 2 mg/kg, time infinity, route intravenous; conditions: in vivo
[17] = target: Amine oxidase [flavin-containing] A (Homo sapiens, UniProt P21397); experiment: Activity at MAO-A (unknown origin) up to 10 uM; type: ADME
Plasma = experiment: Drug level in Sprague-Dawley rat plasma at 10 mg/kg, po administered as single dose measured at 24 hrs post dose by LC-MS/MS analysis; type: ADME, organism-based; conditions: in vivo
Method in brief: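 Rats given a single oral dose of 10 mg/kg. The first plasma sample was taken at 15 min, and sampling continued to 24 h postdose. Brain was sampled at 30 min. Values are the mean (±SEM) of 3 rats.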

[18] = Drug uptake in Sprague-Dawley rat brain at 30 mg/kg, ip after 30 mins post dose administered as single dose by LC-MS/MS analysis; type: ADME, organism-based; conditions: read-out: Drug uptake; method in brief: as §2
[19] = Drug uptake in Sprague-Dawley rat brain at 10 mg/kg, ip after 30 mins post dose administered as single dose by LC-MS/MS analysis; type: ADME, organism-based; conditions: read-out: Drug uptake; method in brief: as §2
[20] = Tmax in Sprague-Dawley rat plasma at 10 mg/kg, ip administered as single dose by LC-MS/MS analysis; type: ADME, organism-based; method in brief: as §3
Brain = experiment: Fraction unbound in Sprague-Dawley rat brain at 30 mg/kg, ip after 240 mins; type: ADME, organism-based; conditions: in vivo, 4 h

Adenosine receptor A2a (Homo sapiens), sequence (P29274 whole entry): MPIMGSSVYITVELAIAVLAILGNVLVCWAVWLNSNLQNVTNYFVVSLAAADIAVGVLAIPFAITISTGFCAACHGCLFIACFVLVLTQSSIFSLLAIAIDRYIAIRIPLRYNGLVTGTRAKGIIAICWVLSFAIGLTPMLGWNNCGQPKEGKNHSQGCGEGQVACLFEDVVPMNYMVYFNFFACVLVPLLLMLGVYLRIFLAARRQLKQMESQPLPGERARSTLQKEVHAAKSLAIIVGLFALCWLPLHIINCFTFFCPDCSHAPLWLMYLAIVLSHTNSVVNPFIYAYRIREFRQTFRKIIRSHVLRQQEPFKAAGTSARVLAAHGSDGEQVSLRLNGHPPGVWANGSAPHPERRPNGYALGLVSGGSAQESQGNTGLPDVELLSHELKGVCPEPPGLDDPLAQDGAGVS
Metabotropic glutamate receptor 1 (Homo sapiens), sequence (Q13255 19-1194 limits assumed): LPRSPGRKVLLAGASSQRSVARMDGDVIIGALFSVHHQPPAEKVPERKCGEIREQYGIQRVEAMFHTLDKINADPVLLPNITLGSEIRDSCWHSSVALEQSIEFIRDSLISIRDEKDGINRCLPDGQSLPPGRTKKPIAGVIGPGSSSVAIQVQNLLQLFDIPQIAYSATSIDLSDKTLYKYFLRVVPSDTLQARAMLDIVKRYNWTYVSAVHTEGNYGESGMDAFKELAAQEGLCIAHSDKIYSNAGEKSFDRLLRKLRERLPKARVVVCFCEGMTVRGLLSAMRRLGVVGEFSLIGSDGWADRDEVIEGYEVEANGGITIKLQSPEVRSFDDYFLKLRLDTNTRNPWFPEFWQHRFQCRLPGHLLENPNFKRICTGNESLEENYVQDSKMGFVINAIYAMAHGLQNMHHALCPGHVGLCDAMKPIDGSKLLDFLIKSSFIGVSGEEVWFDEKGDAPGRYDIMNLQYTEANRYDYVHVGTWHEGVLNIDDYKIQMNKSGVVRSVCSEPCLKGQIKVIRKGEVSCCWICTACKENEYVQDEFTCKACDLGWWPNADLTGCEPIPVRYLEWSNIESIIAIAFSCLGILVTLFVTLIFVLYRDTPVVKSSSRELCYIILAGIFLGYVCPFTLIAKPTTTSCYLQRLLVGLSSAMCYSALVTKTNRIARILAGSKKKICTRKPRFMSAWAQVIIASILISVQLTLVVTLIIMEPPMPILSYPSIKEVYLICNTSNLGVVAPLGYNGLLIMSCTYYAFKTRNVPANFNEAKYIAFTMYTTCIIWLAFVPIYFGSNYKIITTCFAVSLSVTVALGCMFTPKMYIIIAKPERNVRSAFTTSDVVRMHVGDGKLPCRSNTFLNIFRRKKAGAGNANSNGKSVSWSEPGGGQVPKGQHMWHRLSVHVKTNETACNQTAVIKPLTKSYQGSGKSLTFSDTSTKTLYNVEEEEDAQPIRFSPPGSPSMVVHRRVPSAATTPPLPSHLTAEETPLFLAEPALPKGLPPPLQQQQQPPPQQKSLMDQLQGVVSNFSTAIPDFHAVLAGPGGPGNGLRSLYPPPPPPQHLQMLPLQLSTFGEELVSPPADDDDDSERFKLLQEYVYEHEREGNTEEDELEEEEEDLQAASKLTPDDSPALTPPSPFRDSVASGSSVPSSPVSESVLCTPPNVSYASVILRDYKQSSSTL
Amine oxidase [flavin-containing] A, sequence (P21397 whole entry): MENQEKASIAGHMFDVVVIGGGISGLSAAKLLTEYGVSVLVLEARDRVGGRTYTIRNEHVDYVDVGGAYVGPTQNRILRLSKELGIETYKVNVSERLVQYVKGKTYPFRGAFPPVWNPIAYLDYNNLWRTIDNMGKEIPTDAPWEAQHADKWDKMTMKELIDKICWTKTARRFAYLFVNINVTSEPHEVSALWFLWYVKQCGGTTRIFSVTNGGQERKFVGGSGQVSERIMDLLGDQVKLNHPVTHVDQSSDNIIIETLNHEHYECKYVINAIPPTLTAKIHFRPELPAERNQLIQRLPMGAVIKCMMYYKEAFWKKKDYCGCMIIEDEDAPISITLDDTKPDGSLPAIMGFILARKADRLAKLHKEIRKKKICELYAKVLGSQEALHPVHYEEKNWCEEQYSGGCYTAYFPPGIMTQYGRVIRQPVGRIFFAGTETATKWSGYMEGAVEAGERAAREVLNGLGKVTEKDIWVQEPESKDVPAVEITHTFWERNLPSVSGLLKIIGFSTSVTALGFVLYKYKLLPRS
Metabotropic glutamate receptor 3 (Homo sapiens), sequence (Q14832 23-879 limits assumed): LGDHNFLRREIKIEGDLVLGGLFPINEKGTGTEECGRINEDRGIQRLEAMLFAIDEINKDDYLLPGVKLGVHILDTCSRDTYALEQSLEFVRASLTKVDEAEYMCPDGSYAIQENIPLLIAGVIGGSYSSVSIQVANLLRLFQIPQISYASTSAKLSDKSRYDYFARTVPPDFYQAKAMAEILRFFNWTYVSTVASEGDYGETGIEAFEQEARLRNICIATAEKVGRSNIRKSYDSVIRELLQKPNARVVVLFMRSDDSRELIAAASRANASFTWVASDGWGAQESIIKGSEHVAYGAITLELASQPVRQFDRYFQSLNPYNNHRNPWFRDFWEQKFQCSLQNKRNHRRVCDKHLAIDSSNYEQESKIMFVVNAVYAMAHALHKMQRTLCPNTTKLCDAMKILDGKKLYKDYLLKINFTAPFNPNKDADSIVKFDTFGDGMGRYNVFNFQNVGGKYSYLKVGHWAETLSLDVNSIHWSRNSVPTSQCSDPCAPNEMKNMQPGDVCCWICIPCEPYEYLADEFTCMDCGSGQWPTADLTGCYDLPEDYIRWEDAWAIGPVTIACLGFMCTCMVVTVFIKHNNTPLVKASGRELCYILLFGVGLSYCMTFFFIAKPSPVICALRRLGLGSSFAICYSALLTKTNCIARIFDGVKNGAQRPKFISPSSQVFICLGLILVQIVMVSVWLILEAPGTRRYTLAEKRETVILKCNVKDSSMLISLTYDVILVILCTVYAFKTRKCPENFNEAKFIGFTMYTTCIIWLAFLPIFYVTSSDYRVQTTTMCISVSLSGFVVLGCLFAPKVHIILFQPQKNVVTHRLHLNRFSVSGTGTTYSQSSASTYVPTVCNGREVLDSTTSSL
Metabotropic glutamate receptor 2 (Homo sapiens), sequence (Q14416 19-872 limits assumed): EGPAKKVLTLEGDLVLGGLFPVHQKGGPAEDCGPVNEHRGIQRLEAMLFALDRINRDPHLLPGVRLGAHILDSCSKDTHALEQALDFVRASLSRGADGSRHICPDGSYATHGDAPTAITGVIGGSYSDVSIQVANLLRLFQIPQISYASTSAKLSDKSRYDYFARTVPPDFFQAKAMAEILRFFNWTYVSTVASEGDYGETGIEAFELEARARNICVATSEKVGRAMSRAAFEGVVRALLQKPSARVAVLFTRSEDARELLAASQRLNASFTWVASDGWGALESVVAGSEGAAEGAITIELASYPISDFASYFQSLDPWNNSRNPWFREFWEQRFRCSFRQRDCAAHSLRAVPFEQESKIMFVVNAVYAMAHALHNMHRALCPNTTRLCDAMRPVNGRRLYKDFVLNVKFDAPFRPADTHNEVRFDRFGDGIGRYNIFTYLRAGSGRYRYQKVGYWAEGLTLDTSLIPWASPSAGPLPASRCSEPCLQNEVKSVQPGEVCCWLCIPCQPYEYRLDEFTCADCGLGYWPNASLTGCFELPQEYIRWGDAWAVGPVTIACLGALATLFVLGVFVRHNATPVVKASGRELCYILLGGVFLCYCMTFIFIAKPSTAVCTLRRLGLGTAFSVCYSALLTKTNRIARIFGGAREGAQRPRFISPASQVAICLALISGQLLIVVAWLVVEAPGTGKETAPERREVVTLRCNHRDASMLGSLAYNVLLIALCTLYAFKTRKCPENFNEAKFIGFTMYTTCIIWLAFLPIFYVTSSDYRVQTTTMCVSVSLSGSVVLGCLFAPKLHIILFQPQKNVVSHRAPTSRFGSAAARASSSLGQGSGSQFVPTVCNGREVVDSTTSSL
Metabotropic glutamate receptor 4, sequence (P31423 whole entry): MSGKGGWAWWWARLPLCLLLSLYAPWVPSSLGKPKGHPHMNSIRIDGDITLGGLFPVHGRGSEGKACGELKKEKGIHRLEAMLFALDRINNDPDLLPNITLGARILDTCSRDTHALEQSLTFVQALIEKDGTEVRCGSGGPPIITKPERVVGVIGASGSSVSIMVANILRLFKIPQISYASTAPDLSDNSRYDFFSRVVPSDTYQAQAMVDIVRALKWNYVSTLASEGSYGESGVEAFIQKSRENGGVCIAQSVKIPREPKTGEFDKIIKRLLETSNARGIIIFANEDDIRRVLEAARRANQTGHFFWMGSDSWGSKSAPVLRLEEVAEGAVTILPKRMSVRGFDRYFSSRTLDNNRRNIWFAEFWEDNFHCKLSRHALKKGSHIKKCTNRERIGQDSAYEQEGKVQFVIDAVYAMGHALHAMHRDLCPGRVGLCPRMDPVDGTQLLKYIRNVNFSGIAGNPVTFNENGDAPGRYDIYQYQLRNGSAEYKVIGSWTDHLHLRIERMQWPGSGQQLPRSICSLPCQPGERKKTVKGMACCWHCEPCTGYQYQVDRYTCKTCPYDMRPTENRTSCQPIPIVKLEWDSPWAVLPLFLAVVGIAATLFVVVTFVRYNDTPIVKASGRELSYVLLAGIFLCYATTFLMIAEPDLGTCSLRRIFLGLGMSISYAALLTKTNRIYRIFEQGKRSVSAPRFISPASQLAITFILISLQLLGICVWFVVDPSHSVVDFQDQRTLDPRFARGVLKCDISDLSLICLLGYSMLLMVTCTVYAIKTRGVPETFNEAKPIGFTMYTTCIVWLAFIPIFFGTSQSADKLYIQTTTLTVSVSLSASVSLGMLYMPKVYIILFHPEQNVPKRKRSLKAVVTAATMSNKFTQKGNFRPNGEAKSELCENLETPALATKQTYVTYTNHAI

With `O/N=c1\cc(-c2cc3cccn3cn2)oc2ccc(OCCN3CCOCC3)cc12` [listing 1 of 2 here] as the molecule, how does the Activity [1] read?
The Activity was “inactive”.

And the Activity [2]?
Its Activity is “inactive”.

And the Activity (Mus musculus [3])?
Its Activity is “Dose-dependent effect”.

And the Activity [4]?
The Activity was “inactive”.

What about the Activity [5] of the same molecule?
The Activity was “inactive”.

And the Activity [6]?
Its Activity is “inactive”.

What about the Activity (Rattus norvegicus) of the same molecule?
The Activity was “inactive”.

What does the source list for `O/N=c1\cc(-c2cc3cccn3cn2)oc2ccc(OCCN3CCOCC3)cc12` [listing 2 of 2 here]?
Ratio [7]: 1.1; Kp at 1 h [8]: 3.3; EC50 [9]: 27 nM; Vd (Mus musculus [10]): 6 L/kg; concentration at 1 h [11]: 262 ng/g; Kp at 0.5 h [12]: 1.7; concentration at 0.5 h [13]: 7400 ng/mL; Cmax [14]: 1500 ng/mL; Tmax [15]: 15 min; AUC(0-inf) [16]: 269 ng·h/mL; Activity [17]: Not Active; Drug uptake (Plasma): 2 to 10%; concentration at 0.5 h [18]: 22800 ng/g; concentration at 0.5 h [19]: 5650 ng/g; Tmax [20]: 15 min; Drug uptake(free) (Brain): 2 ng/g
